# Source: ChEMBL document CHEMBL1139291, “Syntheses and opioid receptor binding properties of carboxamido-substituted opioids” (Bioorg Med Chem Lett, 2009)
# Experiments:
# [1] = target: Mu-type opioid receptor (Cavia porcellus, UniProt P97266); test: Displacement of [3H]DAMGO form mu opioid receptor in guinea pig brain
# [2] = Displacement of [3H]Naltrindole form delta opioid receptor in guinea pig brain; design: species or system Cavia porcellus
# Outline: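 Guinea pig brain membrane protein incubated with 12 concentrations of compound and 0.2 nM [3H]naltrindole in 50 mM Tris–HCl, pH 7.5, with 10 mM MgCl2 and 0.5 mM PMSF, for 3 h at 25 °C. Samples filtered onto polyethyleneimine-soaked glass fiber filters, washed, and counted by scintillation. IC50 came from log-probit fit, and Ki = IC50/(1 + [radioligand]/Kd).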
# [3] = target: Kappa-type opioid receptor (Cavia porcellus, UniProt P41144); test: Displacement of [3H]U69593 form kappa opioid receptor in guinea pig brain
# [4] = organism: Cavia porcellus; test: Ratio of Ki for delta opioid receptor to Ki for kappa opioid receptor in guinea pig brain
# [5] = target: T1, Mu-type opioid receptor (Homo sapiens, UniProt P35372); test: Activity at human cloned mu opioid receptor expressed in CHO cells by [35S]GTPgammaS binding assay; assay type: functional, cell-based
# [6] = target: T1, Mu-type opioid receptor; test: Activity at human cloned mu opioid receptor expressed in CHO cells assessed as inhibition of DAMGO-induced [35S]GTPgammaS binding; assay type: functional, cell-based
# [7] = target: T2, Kappa-type opioid receptor (Homo sapiens, UniProt P41145); test: Activity at human cloned kappa opioid receptor expressed in CHO cells by [35S]GTPgammaS binding assay; assay type: functional, cell-based
# [8] = target: T1, Mu-type opioid receptor; test: Displacement of [3H]DAMGO form human mu opioid receptor expressed in CHO cells; assay type: cell-based
# [9] = target: Delta-type opioid receptor (Homo sapiens, UniProt P41143); test: Displacement of [3H]Naltrindole form human delta opioid receptor expressed in CHO cells; assay type: cell-based
# Outline: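 Membranes from CHO cells stably expressing the human receptor incubated with 12 concentrations of compound and 0.2 nM [3H]naltrindole in 50 mM Tris–HCl, pH 7.5, with 10 mM MgCl2 and 0.5 mM PMSF, for 3 h at 25 °C. Filters were soaked in 0.1% PEI before filtration and scintillation counting. IC50 came from log-probit fit, and Ki = IC50/(1 + [radioligand]/Kd).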
# [10] = target: T2, Kappa-type opioid receptor; test: Displacement of [3H]U69593 form human kappa opioid receptor expressed in CHO cells; assay type: cell-based
# [11] = tested on: CHO; test: Ratio of Ki for human mu opioid receptor to Ki for human kappa opioid receptor expressed in CHO cells; assay type: cell-based
# [12] = tested on: CHO; test: Ratio of Ki for human delta opioid receptor to Ki for human kappa opioid receptor expressed in CHO cells; assay type: cell-based
# [13] = target: T2, Kappa-type opioid receptor; test: Activity at human cloned kappa opioid receptor expressed in CHO cells assessed as inhibition of U50488-induced [35S]GTPgammaS binding; assay type: functional, cell-based
# T1 sequence (P35372 whole entry): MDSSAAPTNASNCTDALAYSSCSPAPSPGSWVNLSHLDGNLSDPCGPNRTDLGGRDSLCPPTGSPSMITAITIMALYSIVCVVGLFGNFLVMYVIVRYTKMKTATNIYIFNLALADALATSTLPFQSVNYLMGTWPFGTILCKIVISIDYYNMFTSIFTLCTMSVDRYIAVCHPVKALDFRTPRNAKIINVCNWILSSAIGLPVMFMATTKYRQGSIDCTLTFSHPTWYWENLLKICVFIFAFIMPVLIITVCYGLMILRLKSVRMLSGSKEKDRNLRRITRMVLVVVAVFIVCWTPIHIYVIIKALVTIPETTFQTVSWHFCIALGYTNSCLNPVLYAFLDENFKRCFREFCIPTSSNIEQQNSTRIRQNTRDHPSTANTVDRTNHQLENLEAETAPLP
# T2 sequence (P41145 whole entry): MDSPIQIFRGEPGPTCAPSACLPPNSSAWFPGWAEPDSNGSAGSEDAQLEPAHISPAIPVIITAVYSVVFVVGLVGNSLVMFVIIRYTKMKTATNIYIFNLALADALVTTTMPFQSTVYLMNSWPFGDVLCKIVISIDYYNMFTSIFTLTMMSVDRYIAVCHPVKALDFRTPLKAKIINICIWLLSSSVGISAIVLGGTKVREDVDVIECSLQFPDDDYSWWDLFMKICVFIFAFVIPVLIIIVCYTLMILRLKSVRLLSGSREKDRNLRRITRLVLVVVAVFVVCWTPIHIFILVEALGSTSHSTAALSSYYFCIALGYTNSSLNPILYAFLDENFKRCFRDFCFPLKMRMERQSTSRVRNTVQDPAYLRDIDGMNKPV
# Sequence of Kappa-type opioid receptor (Cavia porcellus, UniProt P41144) (P41144 whole entry): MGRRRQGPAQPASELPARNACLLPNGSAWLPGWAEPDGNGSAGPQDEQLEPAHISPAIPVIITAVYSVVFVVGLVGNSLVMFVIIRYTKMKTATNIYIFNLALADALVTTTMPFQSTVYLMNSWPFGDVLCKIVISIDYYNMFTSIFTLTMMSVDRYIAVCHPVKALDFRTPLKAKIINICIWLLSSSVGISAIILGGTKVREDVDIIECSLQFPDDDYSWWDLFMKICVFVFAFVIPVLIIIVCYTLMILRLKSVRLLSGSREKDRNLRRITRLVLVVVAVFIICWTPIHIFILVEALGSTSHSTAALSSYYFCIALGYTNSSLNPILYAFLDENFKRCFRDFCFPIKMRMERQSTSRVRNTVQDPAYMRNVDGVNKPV
# Sequence of Mu-type opioid receptor (Cavia porcellus, UniProt P97266) (P97266 whole entry): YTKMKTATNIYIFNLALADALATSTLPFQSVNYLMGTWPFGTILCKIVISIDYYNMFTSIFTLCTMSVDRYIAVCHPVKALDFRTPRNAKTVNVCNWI
# Sequence of Delta-type opioid receptor (P41143 whole entry): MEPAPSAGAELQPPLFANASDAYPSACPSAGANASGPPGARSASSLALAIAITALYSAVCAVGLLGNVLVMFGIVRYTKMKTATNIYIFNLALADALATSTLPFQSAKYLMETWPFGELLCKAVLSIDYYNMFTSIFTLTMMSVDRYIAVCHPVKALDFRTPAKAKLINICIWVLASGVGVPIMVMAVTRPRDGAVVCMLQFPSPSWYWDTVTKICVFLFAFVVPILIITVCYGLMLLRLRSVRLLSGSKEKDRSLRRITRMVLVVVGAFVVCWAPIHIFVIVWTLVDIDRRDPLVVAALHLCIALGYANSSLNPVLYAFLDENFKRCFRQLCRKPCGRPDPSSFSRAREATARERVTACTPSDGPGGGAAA
SMILES,Ki [1] [nM],Ki [2] [nM],Ki [3] [nM],Ratio Ki [4],EC50 [5] [nM],IC50 [6] [nM],EC50 [7] [nM],Ki [8] [nM],Ki [9] [nM],Ki [10] [nM],Ratio Ki [11],Ratio Ki [12],IC50 [13] [nM]
"CC1C2Cc3ccc(O)cc3[C@@]1(C)CCN2C[C@@H]1CCCO1 (single isomer, unassigned)",0.19,3.6,0.09,40,2.7,17,1,–,–,–,–,–,–
CC1C2Cc3ccc(C(N)=O)cc3C1(C)CCN2CCc1ccccc1 (centres undefined),–,–,–,–,5.3,–,4.4,0.015,1.2,0.55,0.03,2,640
CN(C)C[C@H]1CCCC[C@]1(O)c1cccc(O)c1 (relative stereo) [O-DESMETHYL TRAMADOL],–,–,–,–,–,–,–,–,2900,450,–,–,–
C=CCN1CC[C@]23c4c5ccc(O)c4O[C@H]2[C@@H](O)C=C[C@H]3[C@H]1C5 [NALORPHINE],–,–,–,–,–,–,–,0.19,120,0.38,0.5,320,–
CC(C)=CCN1CC[C@@]2(C)c3cc(C(N)=O)ccc3C[C@@H]1[C@@H]2C (relative stereo),–,–,–,–,–,–,–,–,220,5.6,–,–,–
CN1CC[C@]23c4c5ccc(C(N)=O)c4O[C@H]2[C@@H](O)C=C[C@H]3[C@H]1C5,34,1900,2000,1,–,–,–,–,–,–,–,–,–
CC1C2Cc3ccc(C(N)=O)cc3C1(C)CCN2CC1CC1 (centres undefined),–,–,–,–,–,–,–,–,5.2,–,–,–,–
CCC12CCN(CC3CC3)C(C(=O)c3ccc(C(N)=O)cc31)C2C (centres undefined),1.2,9.8,–,14,–,–,–,–,–,–,–,–,–
C[C@H]1[C@H]2C(=O)c3ccc(O)cc3[C@]1(C)CCN2CC1CC1 [KETAZOCINE],–,20,1,–,21,130,3.3,–,–,–,–,–,–
C=C1CC[C@@]2(O)[C@H]3Cc4ccc(C(N)=O)c5c4[C@@]2(CCN3CC2CC2)[C@H]1O5,–,–,–,–,–,–,–,2.6,67,2.1,1,32,–
C=CCN1CC[C@]23c4c5ccc(C(N)=O)c4O[C@@H]2[C@@H](O)C=C[C@H]3[C@H]1C5,–,–,–,–,–,–,–,18,> 10000,100,0.2,–,–
C[C@H]1[C@@H]2Cc3ccc(O)cc3[C@]1(C)CCN2C [METAZOCINE],–,–,–,–,40,–,120,3.8,140,9.9,0.4,14,–
NC(=O)c1ccc2c3c1O[C@H]1[C@@H](O)CC[C@@]4(O)[C@@H](C2)N(CC2CC2)CC[C@]314,–,–,–,–,–,–,–,7.1,> 10000,100,0.07,–,–
CC1C2Cc3ccc(C(N)=O)cc3C1(C)CCN2C (centres undefined),–,–,–,–,24,25,–,1.6,320,19,0.08,17,–
